{
  "source": "ChEMBL document CHEMBL1221349",
  "about": "“Novel pyrrolidine heterocycles as CCR1 antagonists” (Bioorg Med Chem Lett, 2010)",
  "key": {"[1]": {"experiment": "(§1) AUC (0 to infinity) in Sprague-Dawley rat at 5 mg/kg, po", "format": "ADME, organism-based, Plasma", "design": "time infinity, dose 5 mg/kg, route oral", "details": "Sprague-Dawley, plasma; call rule not given here", "outline": "(§2)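 Male Sprague-Dawley rats (3–4) were gavaged at 5 mg/kg in 0.5% methyl cellulose, either singly or in a cassette. Serial arterial-cannula blood was drawn up to 6 or 24 h. Parent compound was measured in plasma by LC/MS/MS after protein precipitation. Parameters came from non-compartmental analysis.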"}, "[2]": {"target": "T1, C-C chemokine receptor type 1 (Homo sapiens, UniProt P32246)", "T1 sequence (P32246 whole entry)": "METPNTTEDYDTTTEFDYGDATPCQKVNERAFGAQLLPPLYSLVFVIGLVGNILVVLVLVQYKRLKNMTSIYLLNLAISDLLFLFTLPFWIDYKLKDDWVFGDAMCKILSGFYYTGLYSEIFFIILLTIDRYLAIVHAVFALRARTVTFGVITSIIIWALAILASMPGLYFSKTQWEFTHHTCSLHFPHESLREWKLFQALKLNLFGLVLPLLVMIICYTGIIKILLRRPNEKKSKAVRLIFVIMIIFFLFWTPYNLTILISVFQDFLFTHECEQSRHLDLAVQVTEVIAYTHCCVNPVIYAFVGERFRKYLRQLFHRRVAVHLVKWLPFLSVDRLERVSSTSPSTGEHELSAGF", "experiment": "Displacement of [125I]-MIP1-alpha from human recombinant CCR1 expressed in HEK293 cells after 4 hrs by SPA", "format": "cell-based", "outline": "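This was a SPA binding assay on membranes from HEK293 cells stably expressing human CCR1 from an episomal vector. Buffer was 130 mM NaCl, 5 mM KCl, 1 mM MnCl2, 50 mM Tris-HCl pH 7.4, 0.1% BSA, with SPA beads at 10 mg/ml. Compound dilutions were added, then [125I]-MIP1a at 0.1 nM final. Plates were spun 2 min, incubated 4 h, then scintillation-counted.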"}, "[3]": {"experiment": "Metabolic stability in human liver microsomes assessed as compound remaining at 1 uM after 30 mins", "format": "ADME, Microsome", "details": "read-out: Stability", "outline": "(§3)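 Rat or human liver microsomes (300 nM cytochrome P450) were incubated in phosphate buffer pH 7.4 with test compound and 1 mM NADPH for 30 min at 37 °C. Reactions were stopped with acetonitrile and centrifuged. Samples were analyzed by LC/MS as percent parent remaining at 30 min.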"}, "[4]": {"experiment": "Metabolic stability in rat liver microsomes assessed as compound remaining at 1 uM after 30 mins", "format": "ADME, Microsome", "details": "read-out: Stability", "outline": "as §3"}, "[5]": {"test_system": "Rattus norvegicus", "experiment": "as §1", "format": "ADME, organism-based, Plasma", "design": "time infinity, dose 5 mg/kg, route oral", "details": "in vivo", "outline": "as §2"}, "[6]": {"experiment": "Tmax in Sprague-Dawley rat plasma at 5 mg/kg, po", "format": "ADME, organism-based", "design": "dose 5 mg/kg, route oral", "outline": "as §2"}, "[7]": {"experiment": "Cmax in Sprague-Dawley rat plasma at 5 mg/kg, po", "format": "ADME, organism-based", "design": "dose 5 mg/kg, route oral", "outline": "as §2"}, "[8]": {"target": "Cytochrome P450 2C9 (Homo sapiens, UniProt P11712)", "sequence (P11712 whole entry)": "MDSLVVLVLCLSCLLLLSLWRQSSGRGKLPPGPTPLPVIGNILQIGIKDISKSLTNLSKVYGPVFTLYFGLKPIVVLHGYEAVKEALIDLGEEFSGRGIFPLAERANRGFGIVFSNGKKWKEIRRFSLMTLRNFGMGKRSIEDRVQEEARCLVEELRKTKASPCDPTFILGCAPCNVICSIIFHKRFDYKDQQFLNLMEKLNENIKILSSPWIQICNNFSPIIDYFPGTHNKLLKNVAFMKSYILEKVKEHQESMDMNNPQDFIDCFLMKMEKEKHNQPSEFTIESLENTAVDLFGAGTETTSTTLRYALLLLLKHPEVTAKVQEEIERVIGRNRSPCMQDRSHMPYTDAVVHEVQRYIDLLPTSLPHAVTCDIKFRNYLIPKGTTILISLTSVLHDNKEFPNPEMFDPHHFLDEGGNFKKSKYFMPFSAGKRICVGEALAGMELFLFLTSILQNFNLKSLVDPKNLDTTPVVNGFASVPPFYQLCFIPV", "experiment": "Inhibition of human recombinant CYP2C9 at < 10 uM", "format": "ADME", "details": "recombinant enzyme", "outline": "(§4)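 Each human recombinant CYP isoenzyme (1A2, 2C9, 2C19, 2D6, 3A4) was run with its own fluorogenic substrate, with test compound up to […]. Fluorescence was read after a defined reaction time. Percent inhibition was fitted against log concentration to give IC50.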"}, "[9]": {"target": "Cytochrome P450 2C19 (Homo sapiens, UniProt P33261)", "sequence (P33261 whole entry)": "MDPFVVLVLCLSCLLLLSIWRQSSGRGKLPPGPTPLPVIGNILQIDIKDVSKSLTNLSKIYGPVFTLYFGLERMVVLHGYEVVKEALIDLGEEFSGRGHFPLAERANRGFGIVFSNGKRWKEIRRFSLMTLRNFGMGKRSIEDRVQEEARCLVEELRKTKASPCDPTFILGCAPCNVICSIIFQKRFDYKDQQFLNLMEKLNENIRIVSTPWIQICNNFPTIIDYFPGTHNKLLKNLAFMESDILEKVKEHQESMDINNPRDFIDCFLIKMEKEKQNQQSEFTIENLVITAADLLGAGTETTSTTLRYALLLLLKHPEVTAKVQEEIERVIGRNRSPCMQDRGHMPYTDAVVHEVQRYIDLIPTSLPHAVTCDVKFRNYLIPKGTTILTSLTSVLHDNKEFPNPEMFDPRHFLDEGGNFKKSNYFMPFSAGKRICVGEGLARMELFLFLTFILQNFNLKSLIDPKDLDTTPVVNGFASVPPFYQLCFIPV", "experiment": "Inhibition of human recombinant CYP2C19 at < 10 uM", "format": "ADME", "details": "recombinant enzyme", "outline": "as §4"}, "[10]": {"experiment": "Half life in Sprague-Dawley rat plasma at 5 mg/kg, po", "format": "ADME, organism-based", "design": "dose 5 mg/kg, route oral", "outline": "as §2"}, "[11]": {"target": "T2, Cytochrome P450 1A2 (Homo sapiens, UniProt P05177)", "T2 sequence (P05177 whole entry)": "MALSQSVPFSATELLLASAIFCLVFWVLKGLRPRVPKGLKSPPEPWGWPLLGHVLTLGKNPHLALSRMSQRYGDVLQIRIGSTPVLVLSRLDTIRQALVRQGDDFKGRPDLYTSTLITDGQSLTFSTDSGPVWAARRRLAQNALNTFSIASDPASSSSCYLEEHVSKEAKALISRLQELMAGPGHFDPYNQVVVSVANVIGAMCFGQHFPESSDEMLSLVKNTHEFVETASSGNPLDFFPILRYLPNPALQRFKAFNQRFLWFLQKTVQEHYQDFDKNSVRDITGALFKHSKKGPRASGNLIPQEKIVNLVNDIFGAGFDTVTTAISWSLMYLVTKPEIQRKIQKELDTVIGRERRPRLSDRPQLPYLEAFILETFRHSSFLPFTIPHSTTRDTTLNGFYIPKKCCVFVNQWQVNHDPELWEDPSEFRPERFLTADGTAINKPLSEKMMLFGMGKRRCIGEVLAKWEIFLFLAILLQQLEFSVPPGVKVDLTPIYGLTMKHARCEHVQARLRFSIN", "experiment": "Inhibition of human recombinant CYP1A2 at < 10 uM", "format": "ADME", "details": "recombinant enzyme", "outline": "as §4"}, "[12]": {"target": "Cytochrome P450 2D6 (Homo sapiens, UniProt P10635)", "sequence (P10635 whole entry)": "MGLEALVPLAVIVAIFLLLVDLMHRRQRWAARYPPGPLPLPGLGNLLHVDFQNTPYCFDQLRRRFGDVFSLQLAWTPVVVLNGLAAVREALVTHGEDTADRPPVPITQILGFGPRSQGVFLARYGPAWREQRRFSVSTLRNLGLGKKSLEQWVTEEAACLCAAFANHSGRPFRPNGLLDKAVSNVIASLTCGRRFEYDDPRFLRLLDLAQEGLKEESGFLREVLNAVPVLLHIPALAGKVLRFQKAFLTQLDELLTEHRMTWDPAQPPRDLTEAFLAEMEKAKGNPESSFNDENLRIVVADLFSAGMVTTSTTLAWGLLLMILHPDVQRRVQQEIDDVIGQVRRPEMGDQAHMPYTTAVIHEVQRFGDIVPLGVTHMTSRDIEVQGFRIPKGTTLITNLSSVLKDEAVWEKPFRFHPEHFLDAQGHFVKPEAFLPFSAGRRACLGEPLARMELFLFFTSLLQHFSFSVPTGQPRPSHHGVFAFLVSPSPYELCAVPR", "experiment": "Inhibition of human recombinant CYP2D6 at < 10 uM", "format": "ADME", "details": "recombinant enzyme", "outline": "as §4"}, "[13]": {"target": "Cytochrome P450 3A4 (Homo sapiens, UniProt P08684)", "sequence (P08684 whole entry)": "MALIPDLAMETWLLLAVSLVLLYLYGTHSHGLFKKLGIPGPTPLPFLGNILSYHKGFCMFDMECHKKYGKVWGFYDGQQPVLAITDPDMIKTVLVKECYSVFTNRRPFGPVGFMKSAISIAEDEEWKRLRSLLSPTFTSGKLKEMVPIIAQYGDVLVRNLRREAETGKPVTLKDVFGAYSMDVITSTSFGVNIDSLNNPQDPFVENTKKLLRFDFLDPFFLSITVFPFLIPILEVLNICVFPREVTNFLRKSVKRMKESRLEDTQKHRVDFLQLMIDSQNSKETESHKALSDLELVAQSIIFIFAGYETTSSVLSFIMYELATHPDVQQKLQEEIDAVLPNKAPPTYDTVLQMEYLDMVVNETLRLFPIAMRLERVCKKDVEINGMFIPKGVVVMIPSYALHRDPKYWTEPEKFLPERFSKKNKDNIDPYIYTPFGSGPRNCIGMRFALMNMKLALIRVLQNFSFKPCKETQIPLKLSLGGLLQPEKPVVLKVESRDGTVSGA", "experiment": "Inhibition of human recombinant CYP3A4 at < 10 uM", "format": "ADME", "details": "recombinant enzyme", "outline": "as §4"}, "[14]": {"experiment": "Oral bioavailability in Sprague-Dawley rat plasma at 5 mg/kg", "format": "ADME, organism-based", "outline": "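Male Sprague-Dawley rats (3–4) received an oral gavage of 5 mg/kg in 0.5% methyl cellulose and, separately, 1 mg/kg intravenously via an indwelling catheter. Serial arterial blood was collected. Plasma parent compound was measured by LC/MS/MS after protein precipitation. Bioavailability came from non-compartmental analysis.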"}, "[15]": {"experiment": "Antagonist activity at CCR1 in human THP1 cells assessed as inhibition of CCL3-induced chemotaxis after 3 hrs", "details": "thp-1"}},
  "data": [
    {"smiles": "O=C(Nc1ccc(C(F)(F)F)cc1)N1CCC[C@@H]1c1ncnn1Cc1ccc(Cl)cc1", "values": [
      {"measurement": "AUC(0-inf)", "setting": "[1]", "value": 4460, "unit": "ng·h/mL"},
      {"measurement": "IC50", "setting": "[2]", "value": 32, "unit": "nM"},
      {"measurement": "remaining at 0.5 h, 1 µM", "setting": "[3]", "value": 61, "unit": "%"},
      {"measurement": "remaining at 0.5 h, 1 µM", "setting": "[4]", "value": 81, "unit": "%"}
    ]},
    {"smiles": "Cc1nc([C@H]2CCCN2C(=O)Nc2ccc(C(F)(F)F)cc2)n(Cc2ccc(Cl)cc2)n1", "values": [
      {"measurement": "IC50", "setting": "[2]", "value": 810, "unit": "nM"}
    ]},
    {"smiles": "Cc1nnc([C@H]2CCCN2C(=O)Nc2ccc(C(F)(F)F)cc2)n1Cc1ccc(Cl)cc1", "values": [
      {"measurement": "AUC", "setting": "[5]", "value": 7649, "unit": "ng·h/mL"},
      {"measurement": "Tmax", "setting": "[6]", "value": 1.1, "unit": "h"},
      {"measurement": "Cmax", "setting": "[7]", "value": 1120, "unit": "ng/mL"},
      {"measurement": "inhibition (INH)", "setting": "[8]", "value": "Not Active"},
      {"measurement": "inhibition (INH)", "setting": "[9]", "value": "Not Active"},
      {"measurement": "half-life", "setting": "[10]", "value": 3.8, "unit": "h"},
      {"measurement": "inhibition (INH)", "setting": "[11]", "value": "Not Active"},
      {"measurement": "inhibition (INH)", "setting": "[12]", "value": "Not Active"},
      {"measurement": "inhibition (INH)", "setting": "[13]", "value": "Not Active"},
      {"measurement": "IC50", "setting": "[2]", "value": 69, "unit": "nM"},
      {"measurement": "remaining at 0.5 h, 1 µM", "setting": "[3]", "value": 100, "unit": "%"},
      {"measurement": "remaining at 0.5 h, 1 µM", "setting": "[4]", "value": 87, "unit": "%"},
      {"measurement": "bioavailability", "setting": "[14]", "value": 26, "unit": "%"}
    ]},
    {"smiles": "O=C(Nc1ccc(C(F)(F)F)cc1)N1CCC[C@@H]1c1nnnn1Cc1ccc(Cl)cc1", "values": [
      {"measurement": "IC50", "setting": "[2]", "value": 20, "unit": "nM"},
      {"measurement": "remaining at 0.5 h, 1 µM", "setting": "[3]", "value": 59, "unit": "%"},
      {"measurement": "remaining at 0.5 h, 1 µM", "setting": "[4]", "value": 25, "unit": "%"}
    ]},
    {"smiles": "CN(Cc1ccc(Cl)cc1)C(=O)[C@H]1CCCN1C(=O)Nc1ccc(C(F)(F)F)cc1", "values": [
      {"measurement": "IC50", "setting": "[15]", "value": 22, "unit": "nM"}
    ]},
    {"smiles": "O=C(Nc1ccc(C(F)(F)F)cc1)N1CCCC1c1nccn1Cc1ccc(Cl)cc1", "note": "(stereo not given)", "values": [
      {"measurement": "AUC(0-inf)", "setting": "[1]", "value": 100, "unit": "ng·h/mL"},
      {"measurement": "IC50", "setting": "[2]", "value": 65, "unit": "nM"},
      {"measurement": "remaining at 0.5 h, 1 µM", "setting": "[3]", "value": 39, "unit": "%"},
      {"measurement": "remaining at 0.5 h, 1 µM", "setting": "[4]", "value": 55, "unit": "%"}
    ]},
    {"smiles": "O=C(Nc1ccc(C(F)(F)F)cc1)N1CCC[C@@H]1c1nncn1Cc1ccc(Cl)cc1", "values": [
      {"measurement": "AUC(0-inf)", "setting": "[1]", "value": 657, "unit": "ng·h/mL"},
      {"measurement": "IC50", "setting": "[2]", "value": 17, "unit": "nM"},
      {"measurement": "remaining at 0.5 h, 1 µM", "setting": "[3]", "value": 52, "unit": "%"},
      {"measurement": "remaining at 0.5 h, 1 µM", "setting": "[4]", "value": 41, "unit": "%"}
    ]}
  ]
}
